Laboratory results: ChEMBL document CHEMBL5104205, “Design and evaluation of poly-nitrogenous adjuvants capable of potentiating antibiotics in Gram-negative bacteria” (RSC Med Chem, 2022)
In brackets after ≈: the same amount, converted by molar mass.

What was measured:
[1] = Drug uptake in Pseudomonas aeruginosa ATCC 9027 assessed as drug accumulation across outer membrane; format: ADME
Method in brief: (§1)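 Cells were washed twice in PBS, aliquoted and pre-shaken 10 min at 37 °C. Compound was added and incubated 10 min at 37 °C, with CFU counted before and after. Samples were spun through cold silicone oil. Supernatants were quantified by LC-MS single-ion monitoring against calibration curves.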

[2] = tested on: Pseudomonas aeruginosa; assay: Antibiotic adjuvant activity against Erythromycin-treated Pseudomonas aeruginosa ATCC 9027 assessed as fold reduction in bacterial growth inhibition by broth microdilution assay; format: functional
[3] = tested on: Escherichia coli; assay: Antibiotic adjuvant activity against Ampicillin-treated wild type Escherichia coli ATCC 25922 assessed as bacterial growth inhibition by broth microdilution assay; format: functional
Method in brief: (§2)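 Broth microdilution per CLSI M100-S23. Antibiotics spanned 0–256 µg/mL (in DMSO or water), combined with adjuvant at 20, 50 or 100 µM (in DMSO). Inoculum was a 4–6 h culture in full-strength TSB. Plates ran 12–18 h at 37 °C, each treatment in triplicate. OD590 was blank-subtracted and normalized to vehicle growth. MIC is the lowest concentration giving ≥90% inhibition.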

[4] = tested on: Escherichia coli; assay: Antibiotic adjuvant activity against Kanamycin-treated wild type Escherichia coli ATCC 25922 assessed as bacterial growth inhibition by broth microdilution assay; format: functional; method in brief: as §2
[5] = tested on: Pseudomonas aeruginosa; assay: Antibiotic adjuvant activity against Novobiocin-treated Pseudomonas aeruginosa ATCC 9027 assessed as bacterial growth inhibition by broth microdilution assay; format: functional; method in brief: as §2
[6] = tested on: Pseudomonas aeruginosa; assay: Antibiotic adjuvant activity against Kanamycin-treated Pseudomonas aeruginosa ATCC 9027 assessed as bacterial growth inhibition by broth microdilution assay; format: functional; method in brief: as §2
[7] = tested on: Escherichia coli; assay: Antibiotic adjuvant activity against Erythromycin-treated wild type Escherichia coli ATCC 25922 assessed as bacterial growth inhibition by broth microdilution assay; format: functional; method in brief: as §2
[8] = tested on: Pseudomonas aeruginosa; assay: Antibiotic adjuvant activity against Penicillin G-treated Pseudomonas aeruginosa ATCC 9027 assessed as bacterial growth inhibition by broth microdilution assay; format: functional; method in brief: as §2
[9] = tested on: Escherichia coli; assay: Antibiotic adjuvant activity against Rifampicin-treated wild type Escherichia coli ATCC 25922 assessed as bacterial growth inhibition by broth microdilution assay; format: functional; method in brief: as §2
[10] = tested on: Pseudomonas aeruginosa; assay: Antibiotic adjuvant activity against Ampicillin-treated Pseudomonas aeruginosa ATCC 9027 assessed as bacterial growth inhibition by broth microdilution assay; format: functional; method in brief: as §2
[11] = tested on: Pseudomonas aeruginosa; assay: Antibiotic adjuvant activity against Erythromycin-treated Pseudomonas aeruginosa ATCC 9027 assessed as bacterial growth inhibition by broth microdilution assay; format: functional; method in brief: as §2
[12] = tested on: Escherichia coli; assay: Antibiotic adjuvant activity against Penicillin G-treated wild type Escherichia coli ATCC 25922 assessed as bacterial growth inhibition by broth microdilution assay; format: functional; method in brief: as §2
[13] = tested on: Pseudomonas aeruginosa; assay: Antibiotic adjuvant activity against Rifampicin-treated Pseudomonas aeruginosa ATCC 9027 assessed as bacterial growth inhibition by broth microdilution assay; format: functional; method in brief: as §2
[14] = Drug uptake in wild type Escherichia coli ATCC 25922 assessed as drug accumulation across outer membrane; format: ADME; method in brief: as §1
[15] = tested on: Escherichia coli; assay: Antibiotic adjuvant activity against Novobiocin-treated wild type Escherichia coli ATCC 25922 assessed as bacterial growth inhibition by broth microdilution assay; format: functional; method in brief: as §2
[16] = tested on: Escherichia coli; assay: Antibacterial activity against wild type Escherichia coli ATCC 25922 assessed as bacterial growth inhibition at 100 ug/ml by broth microdilution assay; format: functional
[17] = tested on: Pseudomonas aeruginosa; assay: Antibacterial activity against Pseudomonas aeruginosa ATCC 9027 assessed as bacterial growth inhibition at 1000 ug/ml by broth microdilution assay; format: functional
[18] = tested on: Escherichia coli; assay: Antibiotic adjuvant activity against Novobiocin-treated wild type Escherichia coli ATCC 25922 assessed as fold reduction in bacterial growth inhibition by broth microdilution assay; format: functional
[19] = tested on: Escherichia coli; assay: Antibiotic adjuvant activity against Erythromycin-treated wild type Escherichia coli ATCC 25922 assessed as fold reduction in bacterial growth inhibition by broth microdilution assay; format: functional
[20] = tested on: Escherichia coli; assay: Antibacterial activity against wild type Escherichia coli ATCC 25922 assessed as bacterial growth inhibition by broth microdilution assay; format: functional
[21] = tested on: Pseudomonas aeruginosa; assay: Antibacterial activity against Pseudomonas aeruginosa ATCC 9027 assessed as bacterial growth inhibition by broth microdilution assay; format: functional

Row | SMILES | Drug uptake [1] [nmol] | fold change (FC) [2] | MIC [3] [µg/mL] | MIC [4] [µg/mL] | MIC [5] [µg/mL] | MIC [6] [µg/mL] | MIC [7] [µg/mL] | MIC [8] [µg/mL] | MIC [9] [µg/mL] | MIC [10] [µg/mL] | MIC [11] [µg/mL] | MIC [12] [µg/mL] | MIC [13] [µg/mL] | Drug uptake [14] [nmol] | MIC [15] [µg/mL] | MIC [20] [µg/mL] | MIC [21] [µg/mL] | other results
1 | Cl.Cl.N=C(N)c1ccc(NC(=O)CCC(=O)Nc2ccc(C(=N)N)cc2)cc1 | 0.9 | 2 | 16 | 64 | 256 | > 64 | 128 | > 256 | 4 | 128 | 64 | 64 | 16 | 1 | 64 | – | – | –
2 | Cl.Cl.N=C(N)Nc1ccc(NC(=O)CCC(=O)Nc2ccc(NC(=N)N)cc2)cc1 | 1.1 | 2 | 16 | 64 | 256 | > 64 | 64 | > 256 | 8 | 128 | 64 | 64 | 16 | 1.1 | 64 | – | – | inhibition at 100 µg/mL [16]: 18%; inhibition at 1000 µg/mL [17]: 33%; fold change (FC) [18]: 2; fold change (FC) [19]: 2
3 | Cl.Cl.N=C(N)Nc1ccc(NC(=O)CCC(=O)Nc2ccc(N)cc2)cc1 | 0.3 | 2 | 16 | 64 | 256 | > 64 | 64 | > 256 | 8 | 128 | 64 | 64 | 16 | 1.3 | 64 | – | – | fold change (FC) [19]: 2
4 | Cl.Cl.Nc1ccc(NC(=O)CCC(=O)Nc2ccc(N)cc2)cc1 | 2 | 2 | 16 | 64 | 256 | > 64 | 128 | > 256 | 8 | 128 | 64 | 64 | 16 | 3.3 | 128 | – | – | –
5 | CC1(C)S[C@@H]2[C@H](NC(=O)[C@H](N)c3ccccc3)C(=O)N2[C@H]1C(=O)O [AMPICILLIN] | < 0.06 | – | – | – | – | – | – | – | – | – | – | – | – | < 0.06 | – | 16 (≈ 45.8 µM) | 128 (≈ 366 µM) | –
6 | O=C(O)c1cn(C2CC2)c2cc(N3CCNCC3)c(F)cc2c1=O [CIPROFLOXACIN] | 1.8 | – | – | – | – | – | – | – | – | – | – | – | – | 2.4 | – | – | – | –
7 | CC[C@H]1OC(=O)[C@H](C)[C@@H](O[C@H]2C[C@@](C)(OC)[C@@H](O)[C@H](C)O2)[C@H](C)[C@@H](O[C@@H]2O[C@H](C)C[C@H](N(C)C)[C@H]2O)[C@](C)(O)C[C@@H](C)C(=O)[C@H](C)[C@@H](O)[C@]1(C)O [ERYTHROMYCIN] | – | – | – | – | – | – | – | – | – | – | – | – | – | – | – | 128 (≈ 174 µM) | 128 (≈ 174 µM) | –
8 | NC[C@H]1O[C@H](O[C@H]2[C@H](O)[C@@H](O[C@H]3O[C@H](CO)[C@@H](O)[C@H](N)[C@H]3O)[C@H](N)C[C@@H]2N)[C@H](O)[C@@H](O)[C@@H]1O [KANAMYCIN] | – | – | – | – | – | – | – | – | – | – | – | – | – | – | – | 64 (≈ 132 µM) | > 64 | –
9 | CO[C@@H]1[C@@H](OC(N)=O)[C@@H](O)[C@H](Oc2ccc3c(O)c(NC(=O)c4ccc(O)c(CC=C(C)C)c4)c(=O)oc3c2C)OC1(C)C [NOVOBIOCIN] | – | – | – | – | – | – | – | – | – | – | – | – | – | – | – | 128 (≈ 209 µM) | 256 (≈ 418 µM) | –
10 | CC1(C)S[C@@H]2[C@H](NC(=O)Cc3ccccc3)C(=O)N2[C@H]1C(=O)O [PENICILLIN G] | – | – | – | – | – | – | – | – | – | – | – | – | – | – | – | 64 (≈ 191 µM) | > 256 | –
11 | CO[C@H]1/C=C/O[C@@]2(C)Oc3c(C)c(O)c4c(O)c(c(/C=N/N5CCN(C)CC5)c(O)c4c3C2=O)NC(=O)/C(C)=C\C=C\[C@H](C)[C@H](O)[C@@H](C)[C@@H](O)[C@@H](C)[C@H](OC(C)=O)[C@@H]1C [RIFAMPIN] | – | – | – | – | – | – | – | – | – | – | – | – | – | – | – | 8 (≈ 9.72 µM) | 16 (≈ 19.4 µM) | –
